# Screens (PubChem)
# TRPC4 inh: inhibitors of mouse TRPC4 channel, primary screen, Fluo4 calcium, HEK293 TRPC4beta/mu-opioid cells; Short transient receptor potential channel 4 (Mus musculus), Q9QUQ5; DAMGO-evoked Fluo4 calcium flux; stronger effect = lower value; B-score at 10 µM; hit rate 0.39% among 300,000;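 active means B-score over 3 SD under the library average, no early fluorescence shift, positive overall ratio signal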
#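 test system = HEK293 cells with stable TRPC4beta plus mu-opioid receptor expression | detection = Fluo4 Ca2+ flux fluorescence | read-out = integrated fluorescence ratio relative to baseline, converted to per-well B score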
# TRPC6 activator: mouse TRPC6 channel activators, primary screen, cell-based, HEK293, membrane potential dye. Short transient receptor potential channel 6 (Mus musculus), Q61143. HEK293-TRPC6 membrane potential dye fluorescence; stronger effect = higher value. B-score at 10 µM. hit rate 0.13% among 310,000. AID 2550, 2010;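 active means B-score of the integrated fluorescence ratio above library mean plus 3 SD, and starting fluorescence ratio within library mean plus 5 SD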;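 further: higher score means more depolarization so channel activation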
# Target sequence (Q61143 whole entry, looked up): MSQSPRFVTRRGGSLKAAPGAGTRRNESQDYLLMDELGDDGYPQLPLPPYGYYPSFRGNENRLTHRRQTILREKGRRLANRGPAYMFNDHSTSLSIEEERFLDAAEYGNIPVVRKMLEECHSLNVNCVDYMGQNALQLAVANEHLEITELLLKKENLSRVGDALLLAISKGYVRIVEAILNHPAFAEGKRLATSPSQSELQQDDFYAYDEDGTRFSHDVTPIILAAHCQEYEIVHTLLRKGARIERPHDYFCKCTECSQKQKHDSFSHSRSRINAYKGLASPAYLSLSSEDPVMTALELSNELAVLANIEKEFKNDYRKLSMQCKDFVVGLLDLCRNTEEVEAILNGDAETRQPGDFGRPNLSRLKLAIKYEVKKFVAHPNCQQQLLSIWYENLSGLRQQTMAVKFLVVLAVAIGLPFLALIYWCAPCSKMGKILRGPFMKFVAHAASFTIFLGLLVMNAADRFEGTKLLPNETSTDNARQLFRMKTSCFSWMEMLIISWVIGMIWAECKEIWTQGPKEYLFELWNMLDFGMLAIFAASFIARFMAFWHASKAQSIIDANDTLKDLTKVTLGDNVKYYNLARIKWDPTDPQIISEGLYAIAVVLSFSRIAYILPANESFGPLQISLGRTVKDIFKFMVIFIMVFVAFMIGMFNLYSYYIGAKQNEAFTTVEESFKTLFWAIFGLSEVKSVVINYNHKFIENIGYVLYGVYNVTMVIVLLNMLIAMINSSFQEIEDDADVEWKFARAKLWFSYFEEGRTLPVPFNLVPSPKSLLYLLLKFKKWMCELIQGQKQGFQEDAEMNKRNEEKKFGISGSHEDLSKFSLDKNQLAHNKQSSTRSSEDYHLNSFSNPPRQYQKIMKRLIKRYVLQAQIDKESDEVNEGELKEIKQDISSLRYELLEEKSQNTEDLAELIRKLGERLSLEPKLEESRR
# TRPC6 inhibitor: mouse TRPC6 channel inhibitors, primary screen, cell-based, HEK293, membrane potential dye; B-score at 10 µM; AID 2553, 2010; hit rate 1.1% among 310,000; Short transient receptor potential channel 6 (Mus musculus), Q61143; ACh-evoked depolarization; stronger effect = lower value;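 active means B-score under library mean minus 3 SD, initial fluorescence not abnormally high, positive integrated signal ratio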;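 further: B-score derived from integrated fluorescence ratio over the kinetic read; more negative B-score means stronger inhibition of depolarization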
# TRPC4 agonist: activators of mouse TRPC4 channel, primary screen, Fluo4 calcium, HEK293 TRPC4beta/mu-opioid cells; hit rate 0.49% among 310,000; Fluo4 calcium fluorescence; stronger effect = higher value; AID 2237, 2010; B-score at 10 µM; Short transient receptor potential channel 4 (Mus musculus), Q9QUQ5;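 active means B-score above 5 SD of library B-scores, and initial fluorescence ratio not above library mean plus 5 SD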;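 further: positive B-score marks a calcium rise read as TRPC4 activation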
#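 Technique: kinetic Fluo4 calcium fluorescence; Test system: TRPC4beta and mu-opioid receptor HEK293 stable cells; Measure: B-scored integrated calcium fluorescence ratio; Benchmarks: low control buffer alone, high control maximal DAMGO; Schedule: 45 min room-temperature Fluo4 loading, 110 s read.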
# TRPC4 PAM: positive allosteric modulators of TRPC4, primary screen, cell-based, mouse TRPC4beta, HEK293 mu-opioid, Fluo-4 calcium. AID 2227, 2009. DAMGO EC20, Fluo-4 Ca2+ flux; stronger effect = higher value. hit rate 0.42% among 310,000. B-score at 10 µM;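 active means B-score of calcium response area above 5 SD of library B-scores, with initial fluorescence ratio within 5 SD of library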;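 further: B-score of integrated fluorescence ratio over time as area under calcium response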
# TRPC4 sel inh 2: second selectivity test of TRPC6 inhibitors: effect on mouse TRPC4. inhibition, % at 10 µM. HEK293 TRPC4/MOR, membrane potential dye fluorescence; channel activated by saturating DAMGO dose. hit rate 42% among 920. shares compounds with TRPC6 inhibitor;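 active means compounds whose fluorescence signal differed from control wells by over 3 SD, either direction, in both duplicate plates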
# TRPC4 spec: mouse TRPC4 modulation by TRPC6 hits, confirmation, selectivity assay for TRPC6 inhibitor project, cell-based, HEK293 TRPC4/mu-opioid, membrane potential dye. shares compounds with TRPC6 inhibitor. membrane potential fluorescence. activity change, negative = inhibition, % at 10 µM. hit rate 61% among 920;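 active means rise or fall in signal beyond 3 SD of buffer-only wells in both replicate plates, either sign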;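 further: integrated kinetic ratio of fluorescence range over baseline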
# HEK293 MPD ctr 2-1: nonspecific membrane potential effects, parental HEK293, confirmation, counter-screen for TRPC6 inhibitor project, cell-based, second counter screen. shares compounds with TRPC6 inhibitor. AID 2779, 2010. hit rate 31% among 920. signal change vs control, % at 10 µM. parental HEK293 membrane potential dye fluorescence; maximal acetylcholine challenge after compound addition;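 active means membrane potential signal moving either way by over 3 SD of the maximum-effect control, in both duplicate plates, meaning non-specific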
# HEK293 MPD ctr-1: membrane potential modulation in parental HEK293, confirmation, counter-screen for TRPC6 inhibitor project, cell-based; hit rate 60% among 920; shares compounds with TRPC6 inhibitor; parental HEK293 membrane potential dye fluorescence; membrane potential signal change, % at 10 µM; AID 2780, 2010;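 active means membrane potential signal shifting up or down by more than 3 SD of buffer-only wells, on both duplicate plates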
# HEK293 MPD ctr-2: parental HEK293 membrane potential modulation, confirmation, counter-screen for TRPC6 modulator project, cell-based | membrane potential dye fluorescence | hit rate 51% among 2,400 | shares compounds with TRPC6 inhibitor | membrane potential signal change, % at 10 µM;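 active means membrane potential signal moves up or down beyond 5 SD from buffer-only wells, on both duplicate plates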
# HEK293 MPD ctr 2-2: parental HEK293 nonspecific activity of TRPC6 modulators, second screen. shares compounds with TRPC6 inhibitor. membrane potential dye fluorescence; after compound, maximal acetylcholine stimulation. inhibition, % at 10 µM. hit rate 14% among 2,400;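 active means membrane potential signal drops by more than 5 SD from the mean control signal, in both duplicate plates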;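 further: plate controls were acetylcholine ECmax control wells for no effect and buffer only wells for full effect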
# TRPC4/MOR mod: TRPC4 modulation by TRPC6 hit compounds, confirmation, selectivity assay for TRPC6 modulator project, cell-based, HEK293 TRPC4/mu-opioid, membrane potential dye, mouse; percent change from control (negative = decrease, positive = increase), % at 10 µM; hit rate 69% among 2,400; membrane potential fluorescence; shares compounds with TRPC6 inhibitor; AID 488927, 2010;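 active means membrane potential signal moved up or down beyond 5 SD of buffer control wells, in both duplicate plates, actives on both sides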;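 further: plate controls were assay buffer wells for no effect and DAMGO maximal-effect wells for full effect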
# TRPC4/MOR inh 2: mouse TRPC4 off-target activity of TRPC6 modulators, second screen. inhibition, % at 10 µM. HEK293 TRPC4/mu-opioid, membrane potential dye fluorescence; stimulated with maximal-effect DAMGO. hit rate 55% among 2,400. AID 488928. shares compounds with TRPC6 inhibitor;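 active means drop in membrane potential signal beyond 5 SD of the control wells in both duplicate plates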;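 further: TRPC4 counter screen for TRPC6 hits run under conditions tuned for TRPC6 not TRPC4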
# TRPC6 inh conf: mouse TRPC6 channel inhibitors, confirmation, HEK293 cells, membrane potential dye, duplicate. shares compounds with TRPC6 inhibitor. ACh-evoked depolarization. inhibition, % at 10 µM. hit rate 43% among 3,300;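 active means fluorescence ratio falls more than 5 SD below the full-stimulation control mean, in both duplicate runs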;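 further: integrated fluorescence ratio of peak minus minimum over baseline after agonist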
# TRPC6 act conf: mouse TRPC6 channel activators, confirmation, HEK293 cells, membrane potential dye, duplicate; shares compounds with TRPC6 inhibitor; HEK293-TRPC6 membrane potential dye fluorescence, FDSS; activation, % at 10 µM; hit rate 11% among 2,800; AID 488961, 2010;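 active means ratio signal rise beyond 5 SD above unstimulated control wells' mean, seen in both duplicate runs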;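 further: plate controls were buffer EC0 wells for no effect and acetylcholine ECmax response for full effect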
# * hit, by the source's call; i = inactive; / = not tested or not shown; + = active, no number. The list is not random: actives were taken first. Their share in the collection is about 2.3%.
SMILES,TRPC4 inh,TRPC6 activator,TRPC6 inhibitor,TRPC4 agonist,TRPC4 PAM,HEK293 MPD ctr-2,HEK293 MPD ctr 2-2,TRPC4/MOR mod,TRPC4/MOR inh 2,TRPC6 inh conf,TRPC6 act conf,others
COc1cc(NC(=O)CSCC(=O)Nc2cccc(C(F)(F)F)c2)c(Cl)cc1Cl,i,i,-7.3*,i,i,/,/,/,/,i,i,TRPC4 sel inh 2=i;TRPC4 spec=i;HEK293 MPD ctr 2-1=i;HEK293 MPD ctr-1=i
CCn1cnc2cc(NCc3ccc(Br)cc3)ccc21,i,i,-5*,i,i,i,i,i,40%*,40%*,i,
O=C(NCCc1ccc(F)cc1)Nc1ccc([N+](=O)[O-])cc1,i,i,i,i,i,/,/,/,/,/,/,
Cc1cccc(OCC(=O)OC(C)CN2CCCCC2)c1 (stereo unspecified),i,i,i,i,i,/,/,/,/,/,/,
O=C(c1ccc(Cl)c(S(=O)(=O)N2CCOCC2)c1)N(c1ccccn1)C1CCCCC1,i,i,-6*,i,i,170%*,i,30%*,i,i,/,
Cc1ccccc1NC(=O)CSc1nc2ccccc2c(=O)n1CC1CCCO1 (stereo unspecified),i,i,i,i,i,/,/,/,/,/,/,
Cc1c(CNC(=O)C2CCC(=O)N(CCc3ccccc3)C2)cnn1C (stereo unspecified),i,i,i,i,i,/,/,/,/,/,/,
Cc1ccccc1OCC(=O)Nc1ccccc1NC(=O)c1ccco1,i,i,i,i,i,/,/,/,/,/,/,
Cc1cc(=O)n2c3ccccc3n(CC(O)CN3CCCCC3)c2c1C#N (stereo unspecified),i,i,-8.3*,i,i,/,/,/,/,63%*,i,TRPC4 sel inh 2=50%*;TRPC4 spec=-21%*;HEK293 MPD ctr 2-1=i;HEK293 MPD ctr-1=-365%*
O=C(CN1CCOc2ccccc21)N1CCN(c2cccc(Cl)c2)CC1,i,i,-5.5*,i,i,i,i,i,36%*,i,i,
CSc1nc2ccc(NC(=O)c3ccc(=O)n(C)n3)cc2s1,i,i,-5.1*,i,i,i,i,i,i,i,i,
CN(C)c1nc(N/N=C/c2c[nH]c3ccccc23)nc(N2CCOCC2)n1,i,i,i,i,i,/,/,/,/,/,/,
CC(C)(C)OC(=O)CNC(=O)c1nc[nH]c1C(=O)N1CCc2ccccc2C1,i,i,i,i,i,/,/,/,/,/,/,
CCCN=C(Nc1ccc(Cl)cc1)c1cccnc1,i,i,i,i,i,/,/,/,/,/,/,
Oc1ccc(-c2cn3ccccc3n2)cc1O,i,i,i,i,i,/,/,/,/,/,/,
C/C(=N\Nc1nc(C)cc(C)n1)c1ccc(N2CCOCC2)cc1,i,i,i,i,i,/,/,/,/,/,/,
O=C(COc1ccc2ccccc2c1)Nc1ccccc1C(=O)O,i,i,i,i,i,/,/,/,/,/,/,
COc1ccc(OC)c(-c2nc(C(=O)NCCCN3CCOCC3)cc3c2[nH]c2ccccc23)c1,i,i,-6*,i,i,i,i,i,48%*,i,i,
COc1ccc(CNCc2ccc3c(c2)OCO3)c(OC)c1OC,i,i,i,i,i,/,/,/,/,/,/,
Cc1cc(NC(=O)CSCC(=O)OC(C)C(=O)N(C)Cc2ccccc2)no1 (stereo unspecified),i,i,i,i,i,/,/,/,/,/,/,
CN(C)CCCN(C(=O)c1cc2ccccc2oc1=O)c1nc2ccc(F)cc2s1,i,i,i,i,i,/,/,/,/,/,/,
CC1=Nc2ccccc2/C1=C/c1sc(=S)n(-c2cccc(C(=O)O)c2)c1O,i,56*,i,44*,11*,+,i,212%*,i,i,314%*,
Cc1cccc(CN(C)CCc2ccccn2)c1,i,i,i,i,i,/,/,/,/,/,/,
CCN(CCn1cccn1)C(=O)C1CCC(=O)N(CC2CCCCC2)C1 (stereo unspecified),i,i,i,i,i,/,/,/,/,/,/,
